Test results as given in ChEMBL document CHEMBL3351969, “Chalcone based azacarboline analogues as novel antitubulin agents: design, synthesis, biological evaluation and molecular modelling studies” (Eur J Med Chem, 2014).
Counter-ions that a name gives are not always drawn. Activity calls are given as the source filed them. The calls are words filed in the database; no cut-off is given here.

Key:
A549 [1] = experiment: Cytotoxicity against human A549 cells assessed as growth inhibition at 50 uM after 48 hrs by sulforhodamine B assay; type: functional; settings: for inhibition of growth at 50 µM: A549, 48 h, read-out: GI
In short: (§1)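 Single-point SRB screen at 50 µM. Cells were seeded and grown 24 h at 37°C in a CO2 incubator, then exposed to compound in complete medium for 48 h. Cells were fixed with 50% TCA for 1 h at 4°C, water-washed, and stained with 0.4% SRB in 1% acetic acid for 30 min. After 1% TCA washes, dye was dissolved in Tris-HCl (0.01 M, pH 10.4) and OD read at 540 nm.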

[2] = Cytotoxicity against human HCT116 cells assessed as growth inhibition after 48 hrs by sulforhodamine B assay; type: functional, cell-based; settings: HCT-116, 48 h
In short: (§2)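 SRB growth assay with compound dilutions over several concentrations. Cells were pre-grown 24 h at 37°C in a CO2 incubator, then exposed for 48 h. Cells were fixed with 50% TCA (1 h, 4°C) and stained with 0.4% SRB in 1% acetic acid for 30 min. Bound dye was solubilised in 0.01 M Tris-HCl (pH 10.4) and read at 540 nm. Percent inhibition versus untreated (blank-subtracted) was used to calculate IC50.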

Tubulin = experiment: Inhibition of tubulin (unknown origin) polymerization after 1 hr by spectrophotometry; type: protein-complex assay, Homo sapiens
In short: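 Kit tubulin (10 mg in 1 mL general tubulin buffer plus 10 µL of 100 mM GTP) was held at 4°C. Compounds came from a 100 µM DMSO stock diluted to 50, 25 and 10 µM (pre-assay dilutions). Compound was pre-warmed in plate wells 2 min at 37°C before adding tubulin diluted in polymerization buffer (general buffer, glycerol buffer, GTP).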

THP-1 [3] = experiment: Cytotoxicity against human THP1 cells assessed as growth inhibition after 48 hrs by sulforhodamine B assay; type: functional, cell-based; settings: THP-1, 48 h; in short: as §2
[4] = (§3) Cytotoxicity against human HCT116 cells assessed as growth inhibition at 50 uM after 48 hrs by sulforhodamine B assay; type: functional; settings: HCT-116, 48 h, read-out: GI; in short: as §1
COLO 205 [5] = experiment: Cytotoxicity against human COLO205 cells assessed as growth inhibition after 48 hrs by sulforhodamine B assay; type: functional, cell-based; settings: COLO 205, 48 h; in short: as §2
COLO 205 [6] = experiment: Cytotoxicity against human COLO205 cells assessed as growth inhibition at 50 uM after 48 hrs by sulforhodamine B assay; type: functional; settings: for inhibition of growth at 50 µM: COLO 205, 48 h, read-out: GI; in short: as §1
THP-1 [7] = experiment: Cytotoxicity against human THP1 cells assessed as growth inhibition at 50 uM after 48 hrs by sulforhodamine B assay; type: functional; settings: for inhibition of growth at 50 µM: THP-1, 48 h, read-out: GI; in short: as §1
THP-1 [8] = experiment: Cytotoxicity against human THP1 cells assessed as growth inhibition at 1 uM after 48 hrs by sulforhodamine B assay; type: functional; settings: THP-1, 48 h, read-out: GI
[9] = Cytotoxicity against human HCT116 cells assessed as growth inhibition at 1 uM after 48 hrs by sulforhodamine B assay; type: functional; settings: HCT-116, 48 h, read-out: GI
COLO 205 [10] = experiment: Cytotoxicity against human COLO205 cells assessed as growth inhibition at 1 uM after 48 hrs by sulforhodamine B assay; type: functional; settings: COLO 205, 48 h, read-out: GI
HCT-116 = experiment: as §3; type: functional; in short: as §1
A549 [11] = experiment: Cytotoxicity against human A549 cells assessed as growth inhibition at 1 uM after 48 hrs by sulforhodamine B assay; type: functional; settings: A549, 48 h, read-out: GI
THP-1 [12] = experiment: Disruption of microtubule organization in human THP1 cells at 1 uM after 48 hrs by immunofluorescence technique; type: cell-based
THP-1 [13] = experiment: Disruption of microtubule organization in human THP1 cells at 5 uM after 48 hrs by immunofluorescence technique; type: cell-based
In short: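 THP-1 cells were exposed to 1 µM paclitaxel or 5 µM test agent for 48 h, alongside untreated controls. Microtubules and unassembled tubulin were immunostained (green) and DNA was stained with DAPI. Microtubule organisation was examined by confocal microscopy.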

SMILES	growth inhibition (GI) (A549 [1])	IC50 [2]	IC50 (THP-1 [3])	inhibition of growth at 50 µM [4]	IC50 (COLO 205 [5])	inhibition of growth at 50 µM (COLO 205 [6])	inhibition of growth at 50 µM (THP-1 [7])	inhibition of growth at 50 µM (A549 [1])	growth inhibition (GI) (HCT-116)	growth inhibition (GI) (COLO 205 [6])	also measured
CC(=O)n1c2ccccc2c2cc(-c3cccc4ccccc34)nnc21	inactive	4.36 µM	2.39 µM	80%	5.74 µM	83%	89%				IC50 (Tubulin): 8.97 µM
COc1cc(-c2cc3c4c(Cl)cccc4n(C(C)=O)c3nn2)cc(OC)c1OC	inactive	15.7 µM	13.4 µM	66%	17 µM	59%	77%				
CC(=O)n1c2ccccc2c2cc(-c3cccs3)nnc21		6.17 µM	4.31 µM	71%	7.15 µM	69%	76%	10%			
COc1cccc2c1C(=O)c1c(O)c3c(c(O)c1C2=O)C[C@@](O)(C(=O)CO)C[C@@H]3O[C@H]1C[C@H](N)[C@H](O)[C@H](C)O1 [DOXORUBICIN HYDROCHLORIDE]											inhibition of growth at 1 µM (THP-1 [8]): 71%; inhibition of growth at 1 µM [9]: 66%; inhibition of growth at 1 µM (COLO 205 [10]): 72%
CC(=O)n1c2cc(Br)cc(Br)c2c2cc(-c3ccc4ccccc4c3)nnc21	inactive						26%		inactive	inactive	
COc1ccc(-c2cc3c4c(I)cccc4n(C(C)=O)c3nn2)cc1	inactive					9%	22%		inactive		
CC(=O)n1c2cccc(Cl)c2c2cc(-c3ccc(Br)cc3)nnc21	inactive					10%	15%		inactive		
CC(=O)n1c2cccc(Br)c2c2cc(-c3ccc(Cl)cc3)nnc21	inactive								inactive	inactive	growth inhibition (GI) (THP-1 [7]): inactive
CC(=O)n1c2ccccc2c2cc(-c3ccccc3)nnc21		7.77 µM	5.75 µM	66%	8.11 µM	64%	71%	10%			
CC(=O)n1c2cccc(Br)c2c2cc(-c3ccc([N+](=O)[O-])cc3)nnc21	inactive								inactive	inactive	growth inhibition (GI) (THP-1 [7]): inactive
CC(=O)n1c2cc(Br)cc(Br)c2c2cc(-c3cccc4ccccc34)nnc21	inactive						24%		inactive	inactive	
CC(=O)n1c2cccc(Br)c2c2cc(-c3ccc(Br)cc3)nnc21	inactive								inactive	inactive	growth inhibition (GI) (THP-1 [7]): inactive
CC(=O)n1c2cccc(I)c2c2cc(-c3ccccc3)nnc21	inactive						20%		inactive	inactive	
CC(=O)n1c2cccc(Cl)c2c2cc(-c3cccc4ccccc34)nnc21		15.7 µM	14.1 µM	44%	18 µM	40%	65%	18%			
CC(=O)n1c2cccc(I)c2c2cc(-c3ccc(Br)cc3)nnc21	inactive								inactive	inactive	growth inhibition (GI) (THP-1 [7]): inactive
CC(=O)n1c2cccc(I)c2c2cc(-c3ccc([N+](=O)[O-])cc3)nnc21	inactive								inactive	inactive	growth inhibition (GI) (THP-1 [7]): inactive
CC(=O)n1c2cccc(I)c2c2cc(-c3ccc(Cl)cc3)nnc21	inactive								inactive	inactive	growth inhibition (GI) (THP-1 [7]): inactive
COc1ccc(-c2cc3c4c(Cl)cccc4n(C(C)=O)c3nn2)cc1OC	inactive	15.8 µM	13.8 µM	49%	17.2 µM	54%	71%				
CC(=O)n1c2cccc(Cl)c2c2cc(-c3ccc4ccccc4c3)nnc21		16.2 µM	14 µM	45%	17.6 µM	41%	68%	19%			
CC(=O)n1c2ccccc2c2cc(-c3ccc4ccccc4c3)nnc21	inactive	4.44 µM	2.41 µM	81%	5.76 µM	82%	89%				IC50 (Tubulin): 8.91 µM
CC(=O)n1c2cccc(I)c2c2cc(-c3cccc4ccccc34)nnc21	inactive						29%		inactive	inactive	
CC(=O)n1c2ccccc2c2cc(-c3ccc[nH]3)nnc21		6.14 µM	4.28 µM	72%	7.23 µM	68%	78%	12%			
COc1ccc(-c2cc3c4c(Cl)cccc4n(C(C)=O)c3nn2)cc1		16.9 µM	14.9 µM	36%	18.2 µM	39%	60%	14%			
CC(=O)O[C@H]1C(=O)[C@@]2(C)[C@H]([C@H](OC(=O)c3ccccc3)[C@]3(O)C[C@H](OC(=O)[C@H](O)[C@@H](NC(=O)c4ccccc4)c4ccccc4)C(C)=C1C3(C)C)[C@]1(OC(C)=O)CO[C@@H]1C[C@@H]2O [PACLITAXEL]											inhibition of growth at 1 µM (A549 [11]): 70%; Activity (THP-1 [12]): Active
COc1ccc(-c2cc3c4ccccc4n(C(C)=O)c3nn2)cc1		5.23 µM	3.45 µM	72%	6.63 µM	72%	81%	10%			
COc1ccc(-c2cc3c4ccccc4n(C(C)=O)c3nn2)cc1OC		4.4 µM	2.33 µM	80%	5.69 µM	82%	90%	12%			IC50 (Tubulin): 4.92 µM
COc1cc(-c2cc3c4ccccc4n(C(C)=O)c3nn2)cc(OC)c1OC		2.89 µM	1.13 µM	86%	4.15 µM	89%	99%	20%			IC50 (Tubulin): 2.41 µM; Activity (THP-1 [13]): Active
CC(=O)n1c2cccc(I)c2c2cc(-c3ccc4ccccc4c3)nnc21	inactive						25%		inactive	inactive	
CC(=O)n1c2cc(Br)cc(Br)c2c2cc(-c3ccccc3)nnc21	inactive						21%		inactive	inactive	
CC(=O)n1c2cccc(Br)c2c2cc(-c3ccccc3)nnc21	inactive						27%		inactive	inactive	
